# Experimental data of several laboratories.
# Lines come from different studies, so protocols differ.
# Target: G protein-coupled receptor kinase 4 (GRK4, Homo sapiens, UniProt P32298)
Compound,test,setting,remaining binding [%]
C[C@@]1(Cc2ccc(C#N)cc2)C(=O)N(c2cc(Cl)cc(Cl)c2)c2ncc(C(=O)NC3(c4nc(C5CCC5)no4)CC3)n21,"cell-free assay, competition with immobilised ligand",1 µM,100
COc1ccnn2ncc(-c3ccnc(N(C)C)n3)c12,binding,1 µM,79
Cc1cnc(Nc2ccc(C(=O)N3CCC(N4CCCC4)CC3)cc2)nc1-c1cc2ccccc2s1,"binding, competition with immobilised ligand",1 µM,41
CCN1CCN(Cc2ccc(C(=O)Nc3ccc(C)c(Oc4ccc5c(c4)CC(=O)N5)c3)cc2C(F)(F)F)CC1,"binding, competition with immobilised ligand",1 µM,100
O=C(c1ccc(Nc2nccc(-c3cc4ccccc4s3)n2)cc1)N1CCC(N2CCCC2)CC1,"binding, competition with immobilised ligand",1 µM,0.4
CN(C)c1nccc(-c2cnc3ncccn23)n1,binding,1 µM,88
CCCOc1ccc([C@@H]2[C@@H](C(=O)O)[C@H](c3ccc4c(c3)OCO4)CN2CC(=O)Nc2c(CC)cccc2CC)cc1,"cell-free assay, competition with immobilised ligand",1 µM,100
c1cncc(-c2cccc(Nc3nccc(NC4CCCCC4)n3)c2)c1,"binding, competition with immobilised ligand",10 µM,56
C[C@@H]1CCN(c2nccc(-c3cnn4ncccc34)n2)C1,binding,1 µM,56
CNC(=O)[C@@H]1CC[C@@H](n2c(-c3ccc4cnccc4c3)nc3ccc(C(=O)NCc4cccc(C(N)=O)c4)cc32)C1,"binding, competition with immobilised ligand",1 µM,93
O=C(NCCCN1CCOCC1)c1ccc(Nc2nccc(-c3cc4ccccc4s3)n2)cc1,"binding, competition with immobilised ligand",1 µM,1.4
COc1ccc2c(O[C@@H]3C[C@H]4C(=O)N[C@]5(C(=O)O)CC5/C=C\CCCCC[C@H](NC(=O)OC5CCCC5)C(=O)N4C3)cc(-c3csc(NC(=O)C(C)C)n3)nc2c1C (stereo partly drawn),"cell-free assay, competition with immobilised ligand",1 µM,67
CC1CCCN1c1nccc(-c2cnn3ncccc23)n1 (stereo not drawn),binding,1 µM,75
O=C(NCC1CCOCC1)c1n[nH]cc1NC(=O)c1c(F)cccc1F,"binding, competition with immobilised ligand",1 µM,100
O=C1CCc2cc(Nc3cc(OC4CCOCC4)c([N+](=O)[O-])cc3Cl)ccc2N1,"cell-free assay, competition with immobilised ligand",1 µM,100
CN(c1nccc(-c2cnn3ncccc23)n1)C1CC1,binding,1 µM,72
Nc1c(C(=O)NCc2ccc(C(=O)NCCCC3CCCCC3)cc2)cnn1-c1ccccc1,"cell-free assay, competition with immobilised ligand",0.1 µM,100
c1cnn2ncc(-c3ccnc(N4CCC45COC5)n3)c2c1,binding,1 µM,81
C=CC(=O)N1CCC(C(=O)NCC(=O)N2CCN(c3nc(-c4cnc(N)nc4C(F)F)nc(N4CCOCC4)n3)CC2)CC1,"binding, competition with immobilised ligand",1 µM,100
CN(C)C(=O)Cn1cc(-c2nc([C@@](C)(c3ccc(-c4cnc(N)nc4)cc3)C3CC3)no2)cn1,"cell-free assay, competition with immobilised ligand",1 µM,86
COc1cnc(Nc2cccc(S(N)(=O)=O)c2)nc1N1CCN(c2ccccc2)C(=O)C1,"binding, competition with immobilised ligand",1 µM,100
